Key:
[1] = Displacement of [3H] ifenprodil from GluN2B/GluN1a (unknown origin) expressed in mouse L(tk-) cell membranes incubated for 120 mins by scintillation counting method; design: species or system Homo sapiens
Procedure, shortened: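 Membranes from mouse L(tk-) cells co-transfected with dexamethasone-inducible GluN1a/GluN2B (1:5), induced 24 h with 4 μM dexamethasone plus 4 μM ketamine.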

[2] = biological target: Sigma non-opioid intracellular receptor 1 (Cavia porcellus, UniProt Q60492); assay type: cell membranes;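 also: radioligand displacement of [3H]-(+)-pentazocine from guinea pig brain cortex membranes, 120 min incubation, bound radioactivity read by scintillation counting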
[3] = biological target: T1, Sigma intracellular receptor 2 (Rattus norvegicus, UniProt Q5U3Y7); experiment: Displacement of [3H]-di-o-tolylguanidine from sigma2 receptor in rat liver membranes incubated for 120 mins by scintillation counting method; assay type: cell membranes
T1 sequence (Q5U3Y7 whole entry): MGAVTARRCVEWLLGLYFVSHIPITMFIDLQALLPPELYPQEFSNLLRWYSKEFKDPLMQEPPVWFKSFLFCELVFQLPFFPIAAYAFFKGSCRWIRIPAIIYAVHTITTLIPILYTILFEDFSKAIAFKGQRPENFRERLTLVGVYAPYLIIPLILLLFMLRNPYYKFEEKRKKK

[4] = Selectivity ratio of Ki for sigma1 receptor in guinea pig brain cortex membranes to ratio of Ki for GluN2B/GluN1a (unknown origin) expressed in mouse L(tk-) cell membranes; assay type: cell-based
[5] = organism: Sus scrofa; details: at 1 µM
[6] = Selectivity ratio of Ki for sigma2 receptor in rat liver membranes to ratio of Ki for GluN2B/GluN1a (unknown origin) expressed in mouse L(tk-) cell membranes; assay type: cell-based

Sequence of Sigma non-opioid intracellular receptor 1 (Q60492 whole entry): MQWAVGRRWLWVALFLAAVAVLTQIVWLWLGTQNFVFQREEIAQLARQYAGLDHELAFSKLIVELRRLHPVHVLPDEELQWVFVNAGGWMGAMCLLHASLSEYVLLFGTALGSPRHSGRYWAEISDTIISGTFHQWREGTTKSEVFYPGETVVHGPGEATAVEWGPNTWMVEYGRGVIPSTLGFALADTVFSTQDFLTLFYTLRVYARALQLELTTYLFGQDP

| Ki [2] [nM] | Ki [3] [nM] | inhibition [5] [%] | SMILES | Ki [1] [nM] | Ratio Ki [4] | Ratio Ki [6] |
| --- | --- | --- | --- | --- | --- | --- |
| 17 | 39 |  | Oc1ccc2c(c1)CCN(CCC(F)Cc1ccccc1)CC2 (racemic) [listing 1 of 2 here] | 16 |  |  |
| 185 | 643 |  | FC(CCOc1ccc2c(c1)CCN(CCC(F)Cc1ccccc1)CC2)Cc1ccccc1 (stereo unspecified) | 249 |  |  |
|  |  | 35 | Oc1ccc2c(c1)CCN(CCCCc1ccccc1)CC2O (stereo unspecified) |  | 2 to 3 |  |
| 11 | 56 | 0 | COc1ccc2c(c1)CCN(CCCCc1ccccc1)CC2 | 55 |  |  |
| 183 | 1800 | 0 | OC1CN(CCC(F)Cc2ccccc2)CCc2cc(OCc3ccccc3)ccc21 (stereo unspecified) | 813 |  | 2 |
| 210 | 4500 | 0 | COc1ccc2c(c1)CCN(CCC(F)Cc1ccccc1)CC2O (stereo unspecified) | 630 |  | 7 |
|  |  | 15 | Oc1ccc2c(c1)CCN(CCC(F)Cc1ccccc1)CC2 (racemic) [listing 2 of 2 here] |  |  |  |
| 1400 | 130 | 8 | Oc1ccc2c(c1)CCN(CCC(F)Cc1ccccc1)CC2O (stereo unspecified) | 422 | 2 to 3 |  |
|  |  |  | OC(CN1CCC(Cc2ccc(F)cc2)CC1)c1ccc(Cl)cc1 (stereo unspecified) [ELIPRODIL] | 13 |  |  |
|  |  |  | OC1CN(CCCCc2ccccc2)CCc2cc(OCc3ccccc3)ccc21 (stereo unspecified) | 505 |  | 2 |
| 25 | 524 |  | FCCOc1ccc2c(c1)CCN(CCC(F)Cc1ccccc1)CC2 (stereo unspecified) | 348 |  |  |
| 10 | 49 |  | Oc1ccc2c(c1)CCN(CCC(F)Cc1ccccc1)CC2 (single isomer, unassigned; (+)) | 54 |  |  |
| 25 | 63 |  | Oc1ccc2c(c1)CCN(CCC(F)Cc1ccccc1)CC2 (single isomer, unassigned; (-)) | 65 |  |  |
| 32 | 12 |  | Oc1ccc2c(c1)CCN(CCCCc1ccccc1)CC2 | 9.9 | 2 to 3 |  |

| SMILES | Ki [2] [nM] | Ki [3] [nM] | inhibition [5] [%] | Ki [1] [nM] | Ratio Ki [4] | Ratio Ki [6] |
| --- | --- | --- | --- | --- | --- | --- |
| Oc1ccc2c(c1)CCN(CC(F)CCc1ccccc1)CC2 (stereo unspecified) | 70 | 153 | 0 | 86 |  |  |
| OC1CN(CC(F)CCc2ccccc2)CCc2cc(OCc3ccccc3)ccc21 (stereo unspecified) | 393 | 1400 | 0 | 784 |  | 2 |
| COc1ccc2c(c1)CCN(CC(F)CCc1ccccc1)CC2O (stereo unspecified) | 585 | 7900 | 0 | 506 |  | 15 |
| FC(CCc1ccccc1)CN1CCc2ccccc2CC1 (stereo unspecified) | 108 | 333 | 0 | 239 |  |  |
| COc1ccc2c(c1)CCN(CC(F)CCc1ccccc1)CC2 (stereo unspecified) | 213 | 740 | 0 | 602 |  |  |

From ChEMBL document CHEMBL4393719, “Tetrahydro-3-benzazepines with fluorinated side chains as NMDA and σ1 receptor antagonists: Synthesis, receptor affinity, selectivity and antiallodynic activity” (Eur J Med Chem, 2019)
